Source: ChEMBL document CHEMBL1146002, “Substituted N-(2-aminophenyl)-benzamides, (E)-N-(2-aminophenyl)-acrylamides and their analogues: novel classes of histone deacetylase inhibitors” (Bioorg Med Chem Lett, 2006)
Active and inactive are the calls of the source. No cut-off for these calls is given here.

System: HCT-116
Assay: Antitumor activity against human HCT116 cells xenografted in mouse at 50 mg/kg, ip
Assay type: functional
Conditions: HCT-116, ip, route intraperitoneal, read-out: TGI
Method in brief: (§1)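 Human tumour cells grown as xenografts in mice; compounds given daily by intraperitoneal injection. Antitumour activity is expressed as % tumour growth inhibition relative to vehicle-treated controls. Body weight was followed as the measure of gross toxicity.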

SMILES	inhibition in vivo at 50 mg/kg
COc1ccc(NCc2ccc(C(=O)Nc3ccccc3N)cc2)cc1OC	66%

System: SW48
Assay: Antitumor activity against human SW48 cells xenografted in mouse at 50 mg/kg, ip
Assay type: functional
Conditions: route intraperitoneal, read-out: TGI
Method in brief: as §1

SMILES	inhibition in vivo at 50 mg/kg
COc1ccc(NCc2ccc(C(=O)Nc3ccccc3N)cc2)cc1OC	66%

System: not listed separately
Assay: Half life in iv dosed rat
Assay type: ADME, organism-based
Conditions: in vivo

half-life	SMILES
0.7 h	COc1ccc(NCc2ccc(C(=O)Nc3ccccc3N)cc2)cc1OC
1.8 h	COc1cc(NCc2ccc(/C=C/C(=O)Nc3ccccc3N)cc2)cc(OC)c1OC

System: not listed separately
Assay: Bioavailability in rat
Assay type: ADME, organism-based
Conditions: in vivo

bioavailability	SMILES
65%	COc1cc(NCc2ccc(/C=C/C(=O)Nc3ccccc3N)cc2)cc(OC)c1OC

Target: Histone deacetylase 1 (Homo sapiens, UniProt Q13547)
Sequence (Q13547 whole entry): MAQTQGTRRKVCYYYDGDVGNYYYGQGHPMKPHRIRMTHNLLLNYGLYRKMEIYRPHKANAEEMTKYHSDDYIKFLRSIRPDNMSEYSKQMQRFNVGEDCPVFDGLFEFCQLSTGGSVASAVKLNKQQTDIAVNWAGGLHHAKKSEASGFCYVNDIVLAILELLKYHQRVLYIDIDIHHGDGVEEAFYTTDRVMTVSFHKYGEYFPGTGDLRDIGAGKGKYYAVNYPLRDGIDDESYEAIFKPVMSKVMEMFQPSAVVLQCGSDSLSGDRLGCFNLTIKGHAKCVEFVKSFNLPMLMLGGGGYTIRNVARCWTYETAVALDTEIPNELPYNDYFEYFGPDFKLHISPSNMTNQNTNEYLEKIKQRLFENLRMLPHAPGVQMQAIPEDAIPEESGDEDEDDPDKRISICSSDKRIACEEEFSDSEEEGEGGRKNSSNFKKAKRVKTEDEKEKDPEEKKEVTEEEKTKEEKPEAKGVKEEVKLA
Assay: Inhibition of human recombinant HDAC1
Conditions: not given

SMILES	IC50
COc1ccc(CNc2ccc(C(=O)Nc3ccccc3N)cc2)cc1OC	4 µM
Nc1ccccc1NC(=O)/C=C/c1ccc(NCc2ccncc2)nc1	4 µM
COc1ccc(NCc2ccc(/C=C/C(=O)Nc3ccccc3N)cc2)cc1	4 µM
Nc1ccccc1NC(=O)/C=C/c1ccc(NCc2ccncc2)cc1	10 µM
CN(C)c1ccc(CNc2ccc(/C=C/C(=O)Nc3ccccc3N)cn2)cc1	4 µM
Nc1ccccc1NC(=O)/C=C/c1ccc(CNc2ccccc2)cc1	17 µM
COc1cccc(NCc2ccc(/C=C/C(=O)Nc3ccccc3N)cc2)c1	17 µM
COc1ccc(CNc2ccc(C(=O)Nc3ccccc3N)cn2)cc1	4 µM
COc1ccccc1NCc1ccc(/C=C/C(=O)Nc2ccccc2N)cc1	22 µM
COc1cc(CNc2ccc(/C=C/C(=O)Nc3ccccc3N)cn2)cc(OC)c1OC	4 µM
COc1ccc(CNc2ccc(/C=C/C(=O)Nc3ccccc3N)cc2)cc1	4 µM
Nc1ccccc1NC(=O)/C=C/c1ccc(NCc2ccc([N+](=O)[O-])cc2)cc1	4 µM
Nc1ccccc1NC(=O)/C=C/c1ccc(NCc2ccc(F)cc2)nc1	5 µM
COc1cc(CNc2ccc(C(=O)Nc3ccccc3N)cc2)cc(OC)c1OC	3 µM
Nc1ccccc1NC(=O)/C=C/c1ccc(NCc2ccc(OC(F)(F)F)cc2)cc1	5 µM
COc1cc(CNc2ccc(C(=O)Nc3ccccc3N)cn2)cc(OC)c1OC	5 µM

Continued, values first:

IC50	SMILES
2 µM	COc1ccc(NCc2ccc(/C=C/C(=O)Nc3ccccc3N)cc2)cc1OC
3 µM	COc1cc(NCc2ccc(/C=C/C(=O)Nc3ccccc3N)cn2)cc(OC)c1OC
2 µM	Nc1ccccc1NC(=O)/C=C/c1ccc(NCCNc2ccccc2)nc1
2 µM	COc1ccc(CNc2ccc(/C=C/C(=O)Nc3ccccc3N)cn2)cc1
2 µM	COc1cc(NCc2ccc(/C=C/C(=O)Nc3ccccc3N)cc2)cc(OC)c1OC
3 µM	COc1cc(NCc2ccc(C(=O)Nc3ccccc3N)cc2)cc(OC)c1OC
3 µM	COc1cc(N(C)Cc2ccc(/C=C/C(=O)Nc3ccccc3N)cc2)cc(OC)c1OC
3 µM	COc1ccc(CCNc2ccc(C(=O)Nc3ccccc3N)cn2)cc1
2 µM	Nc1ccccc1NC(=O)/C=C/c1ccc(NCc2ccc(OC(F)(F)F)cc2)nc1
3 µM	Nc1ccccc1NC(=O)/C=C/c1ccc(NCc2ccccc2)nc1
3 µM	Nc1ccccc1NC(=O)/C=C/c1ccc(NCCCc2ccccc2)nc1
0.6 µM	COc1ccc(NCc2ccc(C(=O)Nc3ccccc3N)cc2)cc1
2 µM	COc1ccc(CNc2ccc(C(=O)Nc3ccccc3N)cc2)cc1

System: HCT-116
Assay: Antiproliferative activity against human HCT116 cells by MTT assay
Assay type: functional, cell-based
Conditions: not given

SMILES	IC50
Nc1ccccc1NC(=O)/C=C/c1ccc(NCc2ccncc2)nc1	7 µM
Nc1ccccc1NC(=O)/C=C/c1ccc(NCc2ccncc2)cc1	2 µM
CN(C)c1ccc(CNc2ccc(/C=C/C(=O)Nc3ccccc3N)cn2)cc1	3 µM
Nc1ccccc1NC(=O)/C=C/c1ccc(CNc2ccccc2)cc1	11 µM
COc1cccc(NCc2ccc(/C=C/C(=O)Nc3ccccc3N)cc2)c1	10 µM
Nc1ccccc1NC(=O)/C=C/c1ccc(NCc2ccc([N+](=O)[O-])cc2)cc1	15 µM
Nc1ccccc1NC(=O)/C=C/c1ccc(NCc2ccc(F)cc2)nc1	2 µM
COc1cc(CNc2ccc(C(=O)Nc3ccccc3N)cc2)cc(OC)c1OC	2 µM
Nc1ccccc1NC(=O)/C=C/c1ccc(NCc2ccc(OC(F)(F)F)cc2)cc1	50 µM
COc1cc(CNc2ccc(C(=O)Nc3ccccc3N)cn2)cc(OC)c1OC	3 µM

Results, then the compound that gave them:

IC50	SMILES
5 µM	COc1ccc(NCc2ccc(/C=C/C(=O)Nc3ccccc3N)cc2)cc1OC
5 µM	Nc1ccccc1NC(=O)/C=C/c1ccc(NCCNc2ccccc2)nc1
2 µM	COc1cc(NCc2ccc(C(=O)Nc3ccccc3N)cc2)cc(OC)c1OC
5 µM	COc1cc(N(C)Cc2ccc(/C=C/C(=O)Nc3ccccc3N)cc2)cc(OC)c1OC
4 µM	Nc1ccccc1NC(=O)/C=C/c1ccc(NCc2ccc(OC(F)(F)F)cc2)nc1
2 µM	Nc1ccccc1NC(=O)/C=C/c1ccc(NCCCc2ccccc2)nc1
2 µM	COc1ccc(NCc2ccc(C(=O)Nc3ccccc3N)cc2)cc1
1 µM	COc1ccc(CNc2ccc(C(=O)Nc3ccccc3N)cc2)cc1

System: HMEC
Assay: Cytotoxicity against human HMEC cells
Assay type: functional, cell-based
Conditions: not given
Method in brief: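 Cytotoxicity toward normal cells was measured as inhibition of proliferation of human normal mammary epithelial cells (HMEC), reported as IC50.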

SMILES	IC50
COc1ccc(NCc2ccc(C(=O)Nc3ccccc3N)cc2)cc1OC	15 µM
COc1cc(NCc2ccc(/C=C/C(=O)Nc3ccccc3N)cc2)cc(OC)c1OC	39 µM

Target: Histone deacetylase (Homo sapiens) (UniProt Q13547+O15379+Q9UBN7+Q92769+Q9UQL6+Q8WUI4+Q9BY41+Q96DB2+P56524+Q9UKV0+Q969S8)
Assay: Inhibition of HDAC assessed as ability to induce histone acetylation in human T24 cells
Assay type: functional, cell-based
Conditions: T-24
Method in brief: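 T24 human bladder carcinoma cells treated at […] for 16 h. Histones acid-extracted, separated by SDS–PAGE and immunoblotted with antibodies specific for acetylated histone H4; total H4 also probed. Dose-dependence judged from blot.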

Activity	SMILES
Dose-dependent effect	COc1ccc(NCc2ccc(C(=O)Nc3ccccc3N)cc2)cc1OC
Dose-dependent effect	COc1cc(NCc2ccc(/C=C/C(=O)Nc3ccccc3N)cc2)cc(OC)c1OC

System: T-24
Assay: Induction of p21 WAF1/Cip1 transcription in human T24 cells assessed by luciferase reporter gene activity
Assay type: functional, cell-based
Conditions: not given

SMILES	Activity
COc1ccc(NCc2ccc(C(=O)Nc3ccccc3N)cc2)cc1OC	Active
COc1cc(NCc2ccc(/C=C/C(=O)Nc3ccccc3N)cc2)cc(OC)c1OC	Active

System: HCT-116
Assay: Cell cycle arrest in human HCT116 cells at G2/M phase
Assay type: functional, cell-based
Conditions: not given
Method in brief: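 HCT116 cells treated with compounds in 1% DMSO for 16 h, then harvested by trypsinization and fixed. DNA was stained with propidium iodide and analysed by flow cytometry. The (G2+M)/S ratio is the percentage of gated cells in G2/M divided by the percentage in S phase.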

SMILES	Activity
COc1ccc(NCc2ccc(C(=O)Nc3ccccc3N)cc2)cc1OC	Active
COc1cc(NCc2ccc(/C=C/C(=O)Nc3ccccc3N)cc2)cc(OC)c1OC	Active
